Measured values: ChEMBL document CHEMBL3817760, “Design, synthesis and evaluation of novel indandione derivatives as multifunctional agents with cholinesterase inhibition, anti-β-amyloid aggregation, antioxidant and neuroprotection properties against Alzheimer's disease” (Bioorg Med Chem, 2016)
pIC50: −log10 of the molar value.

What was measured:
Acetylcholinesterase = Acetylcholinesterase (Electrophorus electricus, UniProt O42275); assay: Inhibition of electric eel AChE using acetylthiocholine iodide as substrate preincubated for 5 mins followed by substrate addition measured after 2 mins by Ellman's method
Sequence of Acetylcholinesterase (O42275 whole entry): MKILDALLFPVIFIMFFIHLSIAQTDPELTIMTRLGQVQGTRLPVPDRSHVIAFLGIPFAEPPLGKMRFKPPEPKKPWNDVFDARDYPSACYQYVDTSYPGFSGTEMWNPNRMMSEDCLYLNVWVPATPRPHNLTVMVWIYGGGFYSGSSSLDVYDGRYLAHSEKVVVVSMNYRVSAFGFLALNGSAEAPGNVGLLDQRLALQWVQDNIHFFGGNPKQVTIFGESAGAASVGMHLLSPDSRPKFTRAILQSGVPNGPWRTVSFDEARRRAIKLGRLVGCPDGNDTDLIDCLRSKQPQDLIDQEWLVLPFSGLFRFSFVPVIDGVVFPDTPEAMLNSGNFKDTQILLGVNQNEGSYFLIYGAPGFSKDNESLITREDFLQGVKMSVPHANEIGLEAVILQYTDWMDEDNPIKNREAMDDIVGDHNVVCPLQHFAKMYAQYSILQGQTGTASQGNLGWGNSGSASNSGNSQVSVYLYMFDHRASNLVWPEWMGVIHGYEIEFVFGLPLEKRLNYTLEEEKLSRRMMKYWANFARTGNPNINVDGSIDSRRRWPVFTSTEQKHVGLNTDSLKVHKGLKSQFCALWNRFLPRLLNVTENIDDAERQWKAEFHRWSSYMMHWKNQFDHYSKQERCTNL

Cholinesterase = Cholinesterase (Equus caballus, UniProt P81908); assay: Inhibition of equine serum BuChE using butyrylthiocholine iodide as substrate preincubated for 5 mins followed by substrate addition measured after 2 mins by Ellman's method
Sequence of Cholinesterase (P81908 whole entry): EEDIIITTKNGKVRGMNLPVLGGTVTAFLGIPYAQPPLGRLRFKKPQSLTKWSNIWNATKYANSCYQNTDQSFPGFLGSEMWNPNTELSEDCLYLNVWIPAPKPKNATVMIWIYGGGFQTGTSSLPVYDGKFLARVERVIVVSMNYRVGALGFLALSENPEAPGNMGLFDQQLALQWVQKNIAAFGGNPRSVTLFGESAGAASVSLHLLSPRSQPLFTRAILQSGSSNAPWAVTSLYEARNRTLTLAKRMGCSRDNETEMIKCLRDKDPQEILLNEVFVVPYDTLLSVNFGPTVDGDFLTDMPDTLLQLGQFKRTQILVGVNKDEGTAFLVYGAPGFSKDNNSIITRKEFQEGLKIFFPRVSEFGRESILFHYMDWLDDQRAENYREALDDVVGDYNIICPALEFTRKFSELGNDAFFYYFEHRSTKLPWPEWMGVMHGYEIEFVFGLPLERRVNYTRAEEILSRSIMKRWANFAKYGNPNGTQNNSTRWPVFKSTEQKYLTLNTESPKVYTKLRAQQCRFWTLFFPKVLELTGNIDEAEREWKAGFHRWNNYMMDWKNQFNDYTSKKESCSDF
How it was run: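 BuChE from equine serum (0.06 U/mL) in 0.1 M phosphate buffer pH 8.0, compounds diluted from ethanol stocks to 1-100 µM final, standing 5 min before DTNB. Started with 0.075 M butyrylthiocholine; A412 read 2 min later at 25°C. Enzyme-free blanks and inhibitor-free full-activity controls included. Triplicates; IC50 from nonlinear regression of concentration-inhibition data.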

[1] = Selectivity index, ratio of IC50 for equine serum BuChE to IC50 for electric eel AChE
How it was run: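 Ratio of IC50 values from the modified Ellman assay. Equine serum BuChE (0.06 U/mL) and electric eel AChE (0.22 U/mL), each in 0.1 M phosphate pH 8.0 with DTNB and 0.075 M thiocholine substrate, A412 at 2 min, 25°C. IC50s were means of three experiments.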

[2] = target: T1, Amyloid-beta precursor protein (Homo sapiens, UniProt P05067); assay: Inhibition of self-induced amyloid beta (1 to 42) (unknown origin) aggregation at 25 uM incubated for 48 hrs measured after 5 mins by thioflavin-T fluorescence assay
T1 sequence (P05067 whole entry): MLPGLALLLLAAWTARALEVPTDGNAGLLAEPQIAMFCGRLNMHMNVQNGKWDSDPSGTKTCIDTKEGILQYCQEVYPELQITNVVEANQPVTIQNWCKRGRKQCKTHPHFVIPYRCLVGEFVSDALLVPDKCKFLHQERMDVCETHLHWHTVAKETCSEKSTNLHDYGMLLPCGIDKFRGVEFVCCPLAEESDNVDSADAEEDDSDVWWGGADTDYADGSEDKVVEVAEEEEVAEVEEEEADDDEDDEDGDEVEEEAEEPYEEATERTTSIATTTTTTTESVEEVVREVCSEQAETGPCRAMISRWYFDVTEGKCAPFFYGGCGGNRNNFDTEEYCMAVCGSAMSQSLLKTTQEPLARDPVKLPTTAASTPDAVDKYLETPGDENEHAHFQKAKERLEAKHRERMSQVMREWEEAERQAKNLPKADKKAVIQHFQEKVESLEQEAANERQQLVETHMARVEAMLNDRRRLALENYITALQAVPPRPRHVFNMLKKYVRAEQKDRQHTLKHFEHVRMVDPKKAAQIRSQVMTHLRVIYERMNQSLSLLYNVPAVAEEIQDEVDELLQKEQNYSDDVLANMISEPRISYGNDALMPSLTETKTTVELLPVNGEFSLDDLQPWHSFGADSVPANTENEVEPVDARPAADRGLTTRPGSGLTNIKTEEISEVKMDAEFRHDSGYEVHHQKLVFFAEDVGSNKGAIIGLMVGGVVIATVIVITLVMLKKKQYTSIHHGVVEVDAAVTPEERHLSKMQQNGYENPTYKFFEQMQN
How it was run: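 Aβ1-42 pretreated with HFIP, then diluted in 50 mM phosphate buffer pH 7.4 to 25 μM final. Incubated ± compound (25 μM) at 37°C for 48 h, then diluted in 50 mM glycine–NaOH pH 8.0 containing 5 μM thioflavin-T. Fluorescence read 5 min later (ex 450/em 485 nm). Inhibition % = (1−IFi/IFc)×100 after background subtraction; triplicate.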

[3] = target: T1, Amyloid-beta precursor protein; assay: Inhibition of self-induced amyloid beta (1 to 42) (unknown origin) aggregation incubated for 48 hrs measured after 5 mins by thioflavin-T fluorescence assay
[4] = target: T1, Amyloid-beta precursor protein; assay: Potency index, ratio of curcumin IC50 to compound IC50 for self-induced amyloid beta (1 to 42) (unknown origin) aggregation

Row | Structure (SMILES) | pIC50 (Acetylcholinesterase) | pIC50 (Cholinesterase) | Ratio IC50 [1] | inhibition [2] | pIC50 [3] | Ratio IC50 [4]
1 | O=C1C(=Cc2ccc(N3CCN(c4ccc(C(F)(F)F)cc4)CC3)cc2)C(=O)c2ccccc21 | 6.85 | 5.67 | 15.1 | 74.9% | – | –
2 | O=C1C(=Cc2ccc(N3CCN(c4ccc(F)cc4)CC3)cc2)C(=O)c2ccccc21 | 6.76 | 5.29 | 29.6 | 61.8% | – | –
3 | O=C1C(=Cc2ccc(N3CCN(c4ccccc4)CC3)cc2)C(=O)c2ccccc21 | 5.61 | 5.33 | 1.9 | 57.3% | – | –
4 | Cc1ccc(N2CCN(c3ccc(C=C4C(=O)c5ccccc5C4=O)cc3)CC2)c(C)c1 | 6.53 | 6.38 | 1.39 | 69.9% | – | –
5 | O=C1C(=Cc2ccc(N3CCN(C(c4ccccc4)c4ccccc4)CC3)cc2)C(=O)c2ccccc21 | 7.21 | 5.47 | 54.9 | 80.6% | 4.93 | 1.5
6 | O=C1C(=Cc2ccc(N3CCN(C(=O)c4ccccc4)CC3)cc2)C(=O)c2ccccc21 | 4.85 | 4.87 | 0.9 | 53.9% | – | –
